Screening data as filed in PubChem.
Platelet DG rel: modulates dense granule release in human platelets | inhibition, %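 (compounds screened at 7.5 µM in platelet-rich plasma)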 | human platelet-rich plasma, SFLLRN dense granule ATP release, luminescence | hit rate 0.22% among 300,000 | AID 1663;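 active means mean replicate score, as percent of positive control, at or above 50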
Rce1 inh: inhibitors of yeast Ras-converting enzyme; Q03530; yeast membranes, quenched prenylated peptide cleavage fluorescence; calls only; hit rate 0.27% among 290,000;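 active means fall in fluorescence gain of 50% or more versus controls, with final raw signal at or below 3038400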;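 further: plate controls were neutral control wells for no effect and wells lacking membranes for full effect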
VLA-4 inh: inhibition in a human VLA-4 binding assay | VLA-4 expressing cells, ligand binding flow cytometry | inhibition, % (about 7 µM as worked out from the volumes in the protocol) | hit rate 0.2% among 330,000 | AID 2557; in the data active means inhibition above about 50%
Target sequence (P13612 whole entry, looked up): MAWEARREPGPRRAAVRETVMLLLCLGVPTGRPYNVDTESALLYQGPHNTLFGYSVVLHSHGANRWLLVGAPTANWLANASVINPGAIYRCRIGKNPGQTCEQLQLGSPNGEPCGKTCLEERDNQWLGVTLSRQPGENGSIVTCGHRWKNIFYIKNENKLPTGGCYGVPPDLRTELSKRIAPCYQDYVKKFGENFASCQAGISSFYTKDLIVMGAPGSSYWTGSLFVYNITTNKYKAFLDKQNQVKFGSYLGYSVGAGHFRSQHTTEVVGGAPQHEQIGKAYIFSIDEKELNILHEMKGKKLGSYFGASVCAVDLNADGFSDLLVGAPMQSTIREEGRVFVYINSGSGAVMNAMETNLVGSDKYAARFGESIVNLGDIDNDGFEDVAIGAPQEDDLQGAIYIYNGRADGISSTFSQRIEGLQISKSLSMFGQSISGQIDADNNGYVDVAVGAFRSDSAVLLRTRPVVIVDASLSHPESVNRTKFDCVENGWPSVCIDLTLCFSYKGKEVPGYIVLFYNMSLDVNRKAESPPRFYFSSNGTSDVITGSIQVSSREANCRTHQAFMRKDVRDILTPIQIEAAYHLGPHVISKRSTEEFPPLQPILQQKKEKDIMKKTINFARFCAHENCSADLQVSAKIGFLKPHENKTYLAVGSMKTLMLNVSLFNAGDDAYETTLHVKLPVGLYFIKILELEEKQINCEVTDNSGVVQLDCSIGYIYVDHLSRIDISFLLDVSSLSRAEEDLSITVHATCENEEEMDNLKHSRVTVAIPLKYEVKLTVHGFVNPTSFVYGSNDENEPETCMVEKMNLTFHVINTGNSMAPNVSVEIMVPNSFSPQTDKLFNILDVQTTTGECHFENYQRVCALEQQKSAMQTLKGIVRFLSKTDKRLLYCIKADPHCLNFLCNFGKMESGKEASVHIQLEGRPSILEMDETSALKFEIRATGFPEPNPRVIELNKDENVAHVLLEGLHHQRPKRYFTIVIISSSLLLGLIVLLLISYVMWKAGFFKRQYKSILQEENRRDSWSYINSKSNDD
TAAR1 antag: antagonists of human TAAR1; Q96RJ0; CHO RD-HGA16 TAAR1, Fluo-8 calcium fluorescence, antagonist; inhibition, % at 3 µM; hit rate 1.5% among 360,000; AID 624466;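 active means inhibition above a per-plate cutoff, the mean inhibition of test compounds on that plate plus 3 SD, cut at about 49% in these data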;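 further: 0% = DMSO plus EC80 beta-PEA response and 100% = DMSO alone without agonist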
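Test system – hTAAR1-expressing CHO RD-HGA16 cells, Gα16-coupled · Also added – β-PEA at EC80 concentration, post-compound challenge · Compound – 3 µM, single point · Incubation – dye loading 75 min at 37 °C, then 30 min room temperature · Measured by – Fluo-8 intracellular calcium dye fluorescence, real-time kinetic reads · Benchmarks – vehicle and agonist controls · Replicates – singlicate, one well per test compound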
TAAR1 agonist: agonists of human TAAR1; activation, % at 3 µM; CHO RD-HGA16 TAAR1, Fluo-8 calcium fluorescence; vehicle wells 0%, saturating PEA agonist 100%; hit rate 0.99% among 360,000; Q96RJ0; AID 624467;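 active means activation above the mean activation of all test compounds in the run plus 3 SD, cut at about 38% in these data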
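Assay system – CHO-derived RD-HGA16 cells with stable Gα16 and human TAAR1 · Compound dosing – one-point dosing at 3 µM (nominal) · Incubation – 17-24 h seeding, 75 min 37 °C dye, 30 min RT · Measured by – kinetic Fluo-8 calcium fluorescence · Control set – DMSO vehicle as 0%, PEA at EC100 as 100% · Repeats – single well for each compound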
TAAR1 ag conf: confirmation of human TAAR1 agonists; shares compounds with TAAR1 agonist; CHO RD-HGA16 TAAR1, Fluo-8 calcium fluorescence; scaled: DMSO 0%, maximal phenethylamine 100%; activation, % at 3 µM; hit rate 82% among 2,400;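 active means activation above a cutoff set at the run's mean compound activation plus 3 SD, cut at about 39% in these data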
Ga16 nonsel ag: nonselective agonist in parental cells, TAAR1 agonist counter-screen. shares compounds with TAAR1 agonist. CHO-Ga16 parental, Fluo-8 calcium fluorescence; normalized to maximal ATP response, DMSO zero. activation, % at 3 µM. hit rate 50% among 2,400. AID 651787;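 active means activation above the run cutoff, the mean activation over all tested wells plus 3 SD, cut at about 12% in these data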;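 further: 0% = DMSO wells and 100% = maximal ATP response on the peak over basal ratio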
TAAR1 desensitize: human TAAR1 agonist that also desensitizes the receptor; shares compounds with TAAR1 agonist; CHO RD-HGA16 hTAAR1, Fluo-8 calcium, beta-PEA response inhibition; inhibition, % at 3 µM; hit rate 46% among 2,400; AID 651951;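 active means inhibition above the run cutoff, the mean inhibition of all test compounds plus 3 SD, cut at about 49% in these data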;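 further: beta-PEA stimulus applied at its EC80; loss of beta-PEA calcium signal after compound pretreatment read as receptor desensitization; 0% = DMSO with beta-PEA at EC80 and 100% = DMSO alone without agonist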
Ga16 nonsel ant: counter-screen for TAAR1 agonists: nonselective Ga16 antagonists | shares compounds with TAAR1 agonist | CHO-Ga16 ATP-induced calcium, Fluo-8 fluorescence | inhibition, % at 3 µM | hit rate 39% among 2,400 | AID 651952;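 active means inhibition above the plate's mean compound inhibition plus 3 SD, computed per plate, cut at about 22% in these data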;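 further: 0% = EC80 ATP with DMSO and 100% = DMSO wells without ATP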
* hit, by the source's call; i = inactive; x = not tested or not shown; + = active, no number. Shown are actives, neighbours in structure and some others; about 2.6% of the full set was active somewhere.

SMILES	Platelet DG rel	Rce1 inh	VLA-4 inh	TAAR1 antag	TAAR1 agonist	TAAR1 ag conf	Ga16 nonsel ag	TAAR1 desensitize	Ga16 nonsel ant
COc1ccc(OCc2nnc(SCC(=O)N(C)Cc3ccccc3)n2N)cc1	-11	i	0	-9	0	x	x	x	x
C=Cc1ccc(Cn2c(C)c(C(=O)NCCC#N)sc2=O)cc1	x	x	x	-9	2	x	x	x	x
CCN(Cc1ccc(O)cc1)CC1CCCN(CCc2cccc(F)c2)C1 (stereo not drawn)	-1	i	-1	-3	-1	x	x	x	x
CC(C)n1cc(C(=O)NC2CC(C)(C)Cc3c2cnn3-c2ccccc2)cn1 (stereo not drawn)	6	i	7	-24	2	x	x	x	x
COc1ccc(Nc2cc(C)nc(N3CCOCC3)n2)cc1	x	x	1	3	49*	70*	5	38	6
COc1ccc(Nc2cc(Nc3cc(OC)c(OC)c(OC)c3)ncn2)cc1	13	i	5	-7	4	x	x	x	x
NC(Cc1ccc(F)cc1)c1csc(Nc2nccc(C(F)(F)F)n2)n1 (stereo not drawn)	x	x	x	27	72*	86*	54*	56*	55*
C=CCC[C@@H](Cc1ccc(F)cc1)C(=O)OC[C@H](Cc1c[nH]c2ccccc12)NC(=O)[C@@H](CC=C)CC(=O)NCCO	x	x	4	80*	74*	52*	30*	76*	51*
O=C(C[C@@H]1C=C[C@H](NC(=O)Cc2ccccn2)[C@@H](CO)O1)NCCc1ccccc1	x	x	x	x	x	x	6	x	8
CC(C)Nc1nc(NCCN2CCNC2=O)c2sccc2n1	x	x	x	5	1	x	x	x	x
CCN(CC)c1ccc(/C=N/NC(=O)Cc2nnc(NC(=O)Nc3ccccc3)s2)cc1	-7	i	-6	21	57*	50*	0	36	11
CC1Cc2ccccc2N1C(=O)CN1CCc2ccccc2C1 (stereo not drawn)	5	i	2	14	72*	77*	3	45	20
NC(=O)c1ccccc1OCC(=O)NS(=O)(=O)c1ccccc1	12	i	-7	-11	11	x	x	x	x
CCCCNc1c(-c2ccc(OC)c(SC(C)CC)c2)nc2ccc(Cl)cn12 (stereo not drawn)	x	x	-19	23	7	x	x	x	x
COC(=O)CCC(NS(=O)(=O)OCC(Cl)(Cl)Cl)c1ccccc1 (stereo not drawn)	-1	i	7	3	19	x	x	x	x
O=C(Nc1nccs1)c1nc[nH]c1C(=O)N1CCc2ccccc2C1	x	x	18	82*	82*	103*	4	94*	8
NC(N)=NC(=O)c1nc(Cl)c(N2CCCCCC2)nc1N	x	x	-7	-13	5	x	x	x	x
CN1C(=S)N(c2cccnc2)C(=O)/C1=C\c1ccc(C(C)(C)C)cc1	8	i	12	5	8	x	x	x	x
O=C(O)C1C2C=CC(C2)C1C(=O)NCCCN1CCOCC1 (stereo not drawn)	-3	i	7	1	3	x	x	x	x
COc1ccc(C)cc1NC(=O)c1cc(S(=O)(=O)N2CCCC2)cn1C	22	i	-13	-3	0	x	x	x	x
COc1cc(/C=C2\SC(=O)N(CCN)C2=O)ccc1OS(=O)(=O)c1cc(C)ccc1C	7	i	x	-3	54*	72*	29*	57*	18
O=C(NCCc1ccccc1)C(=O)NCC1OCCN1S(=O)(=O)c1ccc([N+](=O)[O-])cc1 (stereo not drawn)	9	i	20	28	47*	73*	2	22	9
CCc1ccccc1NC(=O)C1CCN(S(=O)(=O)c2ccc3c(c2)N(C(C)=O)CCO3)CC1	-7	i	-6	-11	1	x	x	x	x
Cc1ccc(NC(=O)c2nc[nH]c2C(=O)NCCCCCCNC(=O)c2[nH]cnc2C(=O)Nc2ccc(C)cc2)cc1	x	x	-2	-7	3	x	x	x	x
Cc1cc(C)c2c(=O)n(CC(=O)Nc3ccc(Br)c(C)c3)sc2n1	6	x	2	53*	86*	100*	68*	71*	64*
SMILES	Platelet DG rel	Rce1 inh	VLA-4 inh	TAAR1 antag	TAAR1 agonist	TAAR1 ag conf	Ga16 nonsel ag	TAAR1 desensitize	Ga16 nonsel ant
OCc1ccccc1SSc1ccccc1CO	-5	i	26	-4	58*	32	19*	7	5
CC(C)c1ccc(-c2c(NCCc3ccccc3)c(=O)c2=O)cc1	12	i	6	-4	49*	37	2	13	9
CC[N+](C)(C)CC/C=C1/c2ccccc2Sc2ccc(Cl)cc21	-22	i	5	-5	8	x	x	x	x
CCCCCCCCCCCCC/C=C/[C@@H](O)[C@@H](N)CO	0	i	45	-8	39*	83*	65*	13	23*
COc1cccc(NC(=S)NC(=O)Cc2ccc(Cl)cc2)c1	13	i	10	84*	93*	124*	83*	91*	69*
CC(C)c1c(C(=O)N/N=C/c2ccsc2)nnn1-c1nonc1N	20	+	12	2	105*	124*	82*	43	17
COc1ccc(OC)c(S(=O)(=O)Oc2ccc(N)c3ccccc23)c1	8	i	5	-22	1	x	x	x	x
CC(C)Cc1ccc(C(C)NC(=O)c2ccc(=O)[nH]c2)cc1 (stereo not drawn)	-7	i	16	39	91*	94*	49*	49*	38*
COc1ccc(NS(=O)(=O)c2ccc(-n3nnc4ccccc43)c([N+](=O)[O-])c2)cc1	1	i	0	32	52*	72*	39*	50*	40*
Cc1ccc(S(=O)(=O)N2CCN(CC(=O)N/N=C\C(Cl)=C\c3ccccc3)CC2)cc1	0	i	-7	4	2	x	x	x	x
O=C(Nc1ccccc1)Nc1ccc(NC(=O)c2ccccc2O)cc1	0	i	5	81*	70*	101*	13*	97*	30*
COc1ccc(-c2c(C(=O)c3ccccc3)[nH]c(N)c2C(N)=O)cc1OC	x	x	x	20	2	x	x	x	x
O=C(NCCc1ccccc1)C(NS(=O)(=O)c1cccc2nsnc12)c1ccccc1 (stereo not drawn)	-1	i	-14	11	41*	76*	-1	41	11
CC(Oc1ccc(Br)cc1)C(=O)Nc1ccc(S(=O)(=O)Nc2nccs2)cc1 (stereo not drawn)	1	i	-4	36	35	x	x	x	x
CC(C)[C@@]1(c2ccc(Cl)cc2)ON(c2ccccc2C(F)(F)F)C1=O	x	x	19	x	x	x	x	x	x
O=C1/C(=C/c2ccc(N3CCCC3)cc2)NC(=S)N1C1CC1	-2	i	-174	99*	177*	58*	61*	71*	71*
